Sampled rows, rich in hits. Any-hit rate of the full collection: about 1.6%.
FLuc inh counter – counter-screen for luciferase assay inhibitors: firefly luciferase inhibition. ATPLite firefly luciferase biochemical luminescence, 10 min. AID 1006. inhibition, % at 10 µM. 200,000 compounds, 1.5% hits;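 active = inhibition above about 50% when tested at 10 µM, limit read from the data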
Target sequence (P08659 whole entry, looked up): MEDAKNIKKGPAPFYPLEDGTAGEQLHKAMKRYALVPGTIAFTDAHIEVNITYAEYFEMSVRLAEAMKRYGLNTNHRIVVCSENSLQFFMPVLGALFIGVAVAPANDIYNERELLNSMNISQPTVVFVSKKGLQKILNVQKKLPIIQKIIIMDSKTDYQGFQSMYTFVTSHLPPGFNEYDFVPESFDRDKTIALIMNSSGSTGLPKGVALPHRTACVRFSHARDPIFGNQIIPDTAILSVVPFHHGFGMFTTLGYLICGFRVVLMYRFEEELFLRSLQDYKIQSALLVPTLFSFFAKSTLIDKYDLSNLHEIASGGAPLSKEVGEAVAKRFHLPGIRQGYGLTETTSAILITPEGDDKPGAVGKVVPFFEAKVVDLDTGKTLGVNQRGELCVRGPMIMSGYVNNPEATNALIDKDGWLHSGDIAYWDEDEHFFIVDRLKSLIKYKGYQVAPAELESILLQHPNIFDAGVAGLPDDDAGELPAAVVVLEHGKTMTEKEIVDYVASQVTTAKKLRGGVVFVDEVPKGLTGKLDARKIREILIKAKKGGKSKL
C8 TRAIL sens – sensitizes caspase-8 expressing cells to TRAIL; AID 624354; 360,000 compounds, 1% hits; NB7+C8 cells + TRAIL, ATPlite viability luminescence; inhibition (viability loss, TRAIL sensitization), % at 10 µM;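 active = compounds causing at least 50% loss of cell viability in the single-dose screen, relative to plate controls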
Platelet DG rel – modulates dense granule release in human platelets | inhibition, %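 (compounds screened at 7.5 µM in platelet-rich plasma)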 | human platelet-rich plasma, SFLLRN dense granule ATP release, luminescence | 300,000 compounds, 0.22% hits;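 active = mean replicate score, as percent of positive control, at or above 50; inconclusive = mean below 50 but at least one replicate at or above 50; inactive = mean and every replicate below 50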
FLuc act counter – affects firefly luciferase, flagging false hits in luciferase stimulation screens; P08659; 200,000 tested, under 10 active; ATPlite luciferase biochemical, luminescence, 10 min; 0 = ATP-free wells, 1 = DMSO control; activation factor at 10 µM; AID 1027;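 active = luciferase activation factor, scaled between plate controls, of at least 2 with compound at 10 µM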
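Material: Luciferase/luciferin reagent mix | Doses: Test compounds dosed from 2 mM stocks in 100% DMSO | Timing: 10 min incubation after luciferase reagent addition, room temperature | Measured by: Luminescence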
PPC-1+TRAIL kill – compounds killing PPC-1 cancer cells with TRAIL present (potentiator screen, no TRAIL-free arm); cell killing (% activity), % at 4 µM or 5 µM; AID 1443; 220,000 compounds, 0.41% hits; PPC-1 cells + TRAIL, ATPLite viability luminescence;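 active = cell killing above 50% in the first pass at 4 µM, then a duplicate retest at 5 µM averaging 50% or more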
Hits are given with their value; – = inactive; ? = inconclusive; · = no result given; ! = repeats disagree.

SMILES	FLuc inh counter	C8 TRAIL sens	Platelet DG rel	FLuc act counter	PPC-1+TRAIL kill
CC(=O)Nc1cccc(-c2csc(Nc3ccc(C)cn3)n2)c1	71	64	–	–	–
COc1ccc(C2c3ccc4ccccc4c3Oc3ncn(CCCN(C)C)c(=N)c32)cc1 (stereo not drawn)	·	58	–	·	·
O=C1CC(c2ccc(O)cc2)Oc2cc(O)cc(O)c21 (stereo not drawn)	–	–	–	–	–
c1ccc(-c2ncc(-c3ccn[nH]3)s2)cc1	66	–	–	–	–
Cc1nc2ccc(NC(=O)c3cccs3)cc2s1	·	–	–	·	·
COc1ccc(OCc2cccc(C(=O)O)c2)cc1	83.1	61.9	–	–	–
CC(C)(C)c1ccc(NC(=O)C(=O)C2C(=O)Nc3ccccc32)cc1 (stereo not drawn)	–	–	–	–	–
CN(C)CCCNC(=O)c1ccc(-c2nc(-c3ccc(Cl)cc3)cs2)cc1	–	90	–	–	–
O=C(Nc1ccc(-c2cn3ccccc3n2)cc1)c1ccc(Cl)cc1	–	–	–	–	–
Cc1cc(NC(=O)c2cc3n(n2)C(C(F)(F)F)CC(c2ccco2)N3)no1 (stereo not drawn)	–	60	–	–	–
COc1ccccc1CNC(=O)COc1ccccc1C(=O)c1cnn(-c2ccccc2)c1	·	–	·	·	·
Cc1ccc2c(c1)C(N1CCCC1=O)CC(c1ccco1)N2 (stereo not drawn)	95	48	–	–	–
Cc1nc2cc(-c3ccccc3)nn2c(N)c1-c1ccccc1	·	66	·	·	·
Cc1ccc(OCCOC(=O)c2sc(=S)n(C)c2C)cc1	–	–	–	–	–
O=C1CCCc2nc(N3CCc4ccccc43)ncc21	64.6	51.6	–	–	–
CCOC(=O)C(OC(=O)c1sc(=S)n(C)c1C)C(C)=O (stereo not drawn)	–	–	50	–	–
Cc1ccc(C2=NNC(c3cccc(F)c3)S2)cc1 (stereo not drawn)	84	66	–	–	·
O=C(Nc1cccnc1)C1Cc2c(-c3ccc4c(c3)OCO4)ccnc2O1 (stereo not drawn)	·	–	·	·	·
O=c1c(Br)ccc(Br)cc1Br	·	93.1	·	·	·
O=[N+]([O-])c1ccc(C[n+]2cccc3c4ccccc4ccc32)cc1	–	–	–	–	–
CC(C)NC(=O)c1cc(C2CCCCN2C(=O)c2ccc(C(C)C)cc2)on1 (stereo not drawn)	·	–	·	·	·
Cc1cccc(NCc2nc3ccccc3n2C)c1	–	–	–	–	–
O=C(OCc1csc(-c2ccccc2)n1)c1cccs1	–	–	–	–	–
COc1cc2c(cc1OC)-c1cc(Nc3ccc(N(C)C)cc3)nc(=O)n1CC2	·	–	76	·	–
CC(C)C[C@H](NC(=O)c1nc[nH]c1C(=O)N[C@@H](CCCCNC(=O)OC(C)(C)C)C(=O)OC(C)(C)C)C(=O)OCc1ccccc1	·	63	–	·	·
SMILES	FLuc inh counter	C8 TRAIL sens	Platelet DG rel	FLuc act counter	PPC-1+TRAIL kill
CCOC(=O)c1sc(NC(=O)c2ccc(OC)cc2)nc1C	–	–	–	–	–
Oc1ccc(CCNc2c3ccccc3nc3ccccc23)cc1O	·	71	–	·	·
O=C(Nc1cccc(Cl)c1N1CCCC1)c1ccc([N+](=O)[O-])o1	–	–	·	–	–
Cc1ccc(S(=O)(=O)n2cccc2/C=C/[N+](=O)[O-])cc1	·	–	·	·	·
Cc1cc(NC(=O)/C=C/c2ccccc2Cl)n(-c2nc3ccccc3[nH]2)n1	75.6	73.7	–	–	58.2
CCc1ccc(/C=C2\SC(=S)N(CCCC(=O)NCCCN3CCOCC3)C2=O)cc1	·	75	·	·	·
O=C(/C=C\Nc1ccccn1)c1ccc(Cl)cc1	91	82	·	–	71
COc1ccc(OCCOC(=O)CNC(=O)c2ccc(F)cc2)cc1	·	–	·	·	·
COCCNC(=O)C1(C)CCN(Cc2cccc(Oc3ccccc3)c2)C1 (stereo not drawn)	·	–	·	·	·
Cn1c(C(=O)N2CCN(c3ccc(Cl)cc3)CC2)cc2c(=O)[nH]c3ccccc3c21	–	–	–	–	–
O=C1NC[C@@H](CCCCN2C[C@H](Cc3ccccc3)N(CC3CCCCC3)C(=O)C2=O)N(CCc2ccccc2)C1=O	·	–	·	·	·
Cc1ncc(CN2CCC(N3CCC(C(=O)N4CCCC4)CC3)CC2)s1	·	–	55	·	·
CCN1CCN(CCCNC(=O)c2ccc(/C=C3/Oc4ccccc4N(Cc4cccc(C)c4)C3=O)cc2)CC1	·	55	–	·	·
COc1ccc(C(C)(NC(C)=O)c2nc(-c3ccccc3OC)cs2)cc1 (stereo not drawn)	·	–	·	·	·
CC1(C)C=C(c2ccc(C=O)s2)CC(C)(C)N1C=O	–	–	–	–	62
Nc1nnnn1/N=C/C(Br)=C/c1ccccc1	–	59	–	–	–
Cc1cc(C=C2C(=O)c3ccccc3C2=O)c(C)n1C	–	–	–	–	–
C[C@@H]1CN([C@@H](C)CO)C(=O)CCCn2cc(nn2)CO[C@H]1CN(C)C(=O)c1cc(-c2ccccc2)on1	·	–	·	·	·
COC(=O)c1sc(NC(=O)c2ccc(C)o2)nc1C	52.1	–	?	–	–
O=[N+]([O-])c1c(Nc2ccccc2O)cc(Cl)c2nonc12	·	71	–	·	·
CCOC(=O)N1CCN(CC(=O)N2c3ccccc3Sc3ccccc32)CC1	·	–	–	·	·
Fc1ccccc1CSc1nc2ccccc2[nH]1	50.9	–	–	–	–
O=C1/C(=C/c2ccco2)CCc2ccccc21	61	–	–	–	–
CCOc1ccccc1-c1cc(C(=O)N/N=C/c2cccnc2)c2ccccc2n1	·	–	–	·	·
Cc1ccc(S(=O)(=O)N2[C@@H](Cc3ccccc3)CO[C@H]2CC(=O)c2ccc(F)cc2)cc1	·	–	·	·	·
SMILES	FLuc inh counter	C8 TRAIL sens	Platelet DG rel	FLuc act counter	PPC-1+TRAIL kill
CCOc1ccc(NC(=O)Nc2cccs2)cc1	83	51	–	–	–
COc1cccc(NC(=S)N2CCN(C/C=C/c3ccccc3)CC2)c1	–	–	–	–	–
CC1CCCCN1S(=O)(=O)c1ccc(C(=O)N(CCCN(C)C)c2nc3ccc(Br)cc3s2)cc1 (stereo not drawn)	·	55.2	–	·	·
CC1(C(=O)NS(=O)(=O)c2ccc(Cl)cc2)CCN1C(=O)c1cccc(F)c1 (stereo not drawn)	·	–	·	·	·
O=C(Oc1cccc(/C=N/NC(=O)c2ccccn2)c1)c1ccc([N+](=O)[O-])cc1	·	68	–	·	·
N#C/C(=C\c1ccccn1)c1nc2ccccc2s1	68	–	–	–	–
COc1cc(/C=C2\SC(c3ccc(C)cc3)=NC2=O)cc(OC)c1O	–	–	–	–	–
c1ccc2sc(-c3ccc4c(c3)OCO4)nc2c1	89.0	73.1	·	–	57.6
CCOc1ccc(-c2nnc(-c3cccs3)o2)cc1	65	–	–	–	–
Nc1cc2sc(-c3ccc(C(=O)O)cc3)nc2cc1Cl	76.3	57.0	76.9	–	50.7
Cc1cccn2cc(-c3ccc(F)cc3)nc12	59	–	–	–	–
O=C(Nc1cccc(O)c1)c1cc(-c2ccc3c(c2)OCO3)on1	·	92	95	·	·
Cc1c(C)c2ccc(OCC(=O)NCCc3c[nH]c4ccccc34)cc2oc1=O	·	–	·	·	·
Cc1ccc(C(=O)NC(=S)c2c(C)cc3ccccn23)cc1	·	–	·	·	·
COc1ccc(-c2oc3c(c2C#CC(C)(C)O)C(OC)CCC3)cc1 (stereo not drawn)	·	–	·	·	·
CCOC(=O)c1c(N2CCN(c3ccccc3)CC2)cc(C)nc1C	·	–	–	·	·
CC1(C(=O)NCCC#N)CCN1C(=O)c1ccccc1CCc1ccccc1 (stereo not drawn)	·	–	·	·	·
